# According to the RNAGym collection of RNA variant scans (doi:10.1126/science.aae0568):
# Fewer inactive variants are shown than the library holds.
# B1: tRNA (parent)
# chain: GUUCCGUUGGCGUAAUGGUAACGCGUCUCCCUCCUAAGGAGAAGACUGCGGGUUCGAGUCCCGUACGGAACG
# Variants of: B1
# Assay: yeast fitness relative to wild type (ratio to wild type); higher = fitter; tRNA-Arg(CCU), competitive growth, 37 C, YPD
# Summary of the method: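 Amplicons of the tRNA-Arg(CCU) gene were sequenced, 100-nucleotide paired-end, from the start population and from each end population of a pooled yeast competition. The competition, in six parallel replicates, lasted 24 hours in YPD at 37°C. Fitness relative to wild type was calculated from changes in genotype frequencies. Genotypes had to have ≥ 100 starting reads, and estimates < 0.5 were set to 0.5.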
row,Variant,yeast fitness
1,GUUCAGUUGGCGUAAUCGUAACGCGUCUCCCUCCUAAGGAGAAGACUGCGGGUUCGCGUCCCGUACGGAACG [C5A G17C A57C],0.551
2,GUUCAGUUCGCGUAAUGGUAACGCGUCUCCCUCCUAAGGGGAAGACUGCGGGUUCGAGUCCCGUACGGAACG [C5A G9C A40G],≤ 0.5
3,GUUCAGUUGGCGUAAUGGUAACGCGUCUCCCUCCUAAAGAGAAGACCGCGGGUUCGAGUCCCGUACGGAACG [C5A G38A U47C],0.599
4,GUUCAGUUGGCGUAAUAGUAACGCGUCUCCCUCCUAAGGAGAAGAAUGCGGGUUGGAGUCCCGUACGGAACG [C5A G17A C46A C55G],≤ 0.5
5,GUUCAGUUGGCGUAAUCGUAACGCGUCUCCCUCCUAAGGAGAUGACUGCGGGUUCGAGACCCGUACGGAACG [C5A G17C A43U U59A],0.609
6,GUUCAGUUGGCGUAAUGGUAACGCGUCUCCCUCCUAAGGAAAAGACUGCGGGUUCGCGUCCAGUACGGAACG [C5A G41A A57C C62A],0.54
7,GUUCAGUUGGCGUAAUGGUAACCCGUCUCCCUCCUAAGGAGAAGACUGCGGGUUCGAGUCGUGUAUGGAACG [C5A G23C C61G C62U C66U],≤ 0.5
8,GUUCAGUUGCCGUAAUGGUAACGCGCCUCCCUCCUAAGGAGAAGACUGCGGCUUCGAGUCCCGUACGGAACG [C5A G10C U26C G52C],≤ 0.5
9,GUUCAGUUGGCCUAAUGCUAACGCGUCUCAGUCCUAAGGAGAAGACUGCGGGUGCGAGUCCCGUACGGAACG [C5A G12C G18C C30A C31G U54G],0.605
10,GUUCAGUUGGCGUAAUGGUAACGCGUCUCCCUCCUAAUGAGAAGACUGCGGGUUAGAGUCCCGUACGGAACG [C5A G38U C55A],≤ 0.5
11,GUUCAGUUGGCAUAAUGGUAACGCGUCUCCCUCCCAAGGAGAAAACUCCGGGUUGGAGUCCCGUACGGUACG [C5A G12A U35C G44A G48C C55G A69U],≤ 0.5
12,GUUCAGUUGGCGUAAUGGUAACACGUCUCCCUCCUAAGCACAAGACUGCGGGUUCGAGUCCCGUACGGACCG [C5A G23A G39C G41C A70C],≤ 0.5
13,GUUCAGUUGGCCUAAUGGUAACGCGUCUCCCUCUUAAGGAGAAGACUGCGGGUUCGAGUCCCGUACGGAACG [C5A G12C C34U],≤ 0.5
14,GUUCAGUUGGCGUAAUGCUAACGCGUCUCCCUCCUAAGGAGAAGACUGCAGGUUCGAGUCCCGUACGGAACG [C5A G18C G50A],≤ 0.5
15,GUUCAGUUGCCGUAAUGGUAAUGCGUCUCCCUCCUAAGGAGAGGACUGCGGGUUCGACUCCCGUAGGGAACG [C5A G10C C22U A43G G58C C66G],≤ 0.5
16,GUUCAGUUGGCGUAAUGGUAACCCGUCUCCCUCCUAAGGAGAAGACUGCCGGUUCGAGUCCCGUACGGAACG [C5A G23C G50C],≤ 0.5
17,GUUCAGUUGACGUAAUGGUAACGCGUCUCCCUCCCAAGGAGAAGACUGAGGGUUCGAGUCCCGUACGGAACG [C5A G10A U35C C49A],≤ 0.5
18,GUUCAGUUGGCGUAAUGGUAACGCGUCUCCCUCCUAAGCAGAAGACUGCGGGUUCGAGUGCAGUACGGAACG [C5A G39C C60G C62A],≤ 0.5
19,GUUCAGUUGGCGUAAUGAUAACGCGUCUCCCUCCUAAGGAGAAGACUGCGGGUUCGAGUCCCGUACGGAACG [C5A G18A],0.818

row,Variant,yeast fitness
1,GUUCAGUUGGCGUAAUGGUAACGCGUCUCCCUCCUAAGGAGAAGACUGCGGGUUCGAGUCGCGUACGGAGCG [C5A C61G A70G],0.585
2,GUUCAGUUGGCGUAAUGGUAACGCGUCUCCCUCCUAAGGAGAAGACUGCGGGUUUGAGUCCCGUGCGGAACG [C5A C55U A65G],0.583
3,GUUCAGUUGGCGUAAUCGUAACGCGUGUCCCUCCUAAGGAGAAGACUGCGGGUUCGAGUCCCGUACGGAACG [C5A G17C C27G],0.57
4,GUUCAGUUGGCGUAAUAGUAACGCGUCUCCCUCCUAAGGAGAAGACUGCGGGUUUGAGUCCCGUACGGAACG [C5A G17A C55U],≤ 0.5
5,GUUCAGUUGGCGUAAUGAUAACGCGUCUCCCUCCUAAGGAGAAGACUGCGGCUUCGAGUCCCGUACGGAACG [C5A G18A G52C],≤ 0.5
6,GUUCAGUUGGCGUAAUGGUAACGCGUCUCCCUCCUAAGCAGAAGAAUGCGGGUUCGAGUGCCGUACGGAACG [C5A G39C C46A C60G],≤ 0.5
7,GUUCAGUUGGCGUAAUGGUAACGCGUCUCCCUCCUAAGGAGAAGACUGCGGGUUCGAGUGCCGUAGGGGACG [C5A C60G C66G A69G],≤ 0.5
8,GUUCAGUUGGCCUAAUGCUAACGCGUCUCAGUCCUAAGGAGAAGACUGCGGGUGCGAGUCCCGUGCGGAACG [C5A G12C G18C C30A C31G U54G A65G],≤ 0.5
9,GUUCACUUGGCGUAGUGGUAACGCGUCUCCCUCCUAAGGGGAAGACUGCGGGUUCGAGUCCCGUACAGAACG [C5A G6C A15G A40G G67A],≤ 0.5
10,GUUCAGUUGGCAUAAUGGUAACGCGUCUCCCUCCUAGGGAGACGACUGCGGGUUGGAGUCCCGUACGAAACG [C5A G12A A37G A43C C55G G68A],≤ 0.5
11,GUUCAGUUGGCGUAAUGGUAACGCGUCUCCCUCCUAAGGAGAAGACUGCGGGUUAGAGUCCCGUACGGCACG [C5A C55A A69C],≤ 0.5
12,GUUCAGUUGGCGUAAUGGUAACGCGUCUCCCUCCUAAGGAGAAGACUGCGGGUUCGAGUUCCGUCCGGAACG [C5A C60U A65C],≤ 0.5
13,GUUCAGUUGGCGUAAUGCAAACGCGUAUCCCUACUAAGGAGAAGACUGCGGGUUCGAGUCGCGUACGGAGCG [C5A G18C U19A C27A C33A C61G A70G],≤ 0.5
14,GUUCAGUUGGCGUAAUAGUAACGCGUCUCCCUCCUAAGGGGAAGAAUGCGGGUUCGAGUCCCGUACGGAACG [C5A G17A A40G C46A],≤ 0.5
15,GUUCAGUUGGCAUAAUGGUAACGCGUCUCCCUCCUAAGGAGAAGACUACGGGUUCGAGUCUCGUACGGAACG [C5A G12A G48A C61U],≤ 0.5
16,GUUCAGUUGGCGUAAUGGUAACGCGUCUCCCUCCUAACGAGAAGACUGCGGGUUCGAGUCCCGUACGGAACG [C5A G38C],0.732
17,GUUCAGUUGGCGUAAUGGUAACGCGUCUCCCUCCUAAAGAGAAGACUGCGGGUUCGAGUCCCGUACGGAACG [C5A G38A],0.664
18,GUUCAGUUGGCGUAAUGGUAACGCGUCUCCCUCCUAAGGAAAAGACUGCGGGUUCGGGUCCCGUACGGAACG [C5A G41A A57G],0.545
